Results on ten compounds are retold here after ChEMBL document CHEMBL4616716, “ONO-8430506: A Novel Autotaxin Inhibitor That Enhances the Antitumor Effect of Paclitaxel in a Breast Cancer Model” (ACS Med Chem Lett, 2020).

Molecules are shown by their SMILES.

Series [1] can be described thus: AUC in Sprague-Dawley rat at 0.5 mg/kg, po administered as single cassette dosing by LC-MS/MS analysis. The series is classed as ADME, organism-based. The settings on record: in vivo. The method, boiled down:
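Rat cassette dosing, 0.5 mg/kg oral; plasma AUC reported.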

Series [2] has as its target T1, Autotaxin (Homo sapiens, UniProt Q13822). Kind of series: Inhibition of recombinant human ATX assessed as reduction in choline release using LPC(16:0) as substrate incubated for 15 hrs. Summed up: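 Recombinant human ATX with 16:0 LPC as substrate. Single-point inhibition was tested at 30 μM, and IC50 values were determined.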
The target in series [3] is T1, Autotaxin. Description: Inhibition of LysoPLD activity of ATX in human plasma assessed as reduction in choline release using LPC(16:0) as substrate incubated for 15 hrs. The class given is cell-free. Summed up: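 LysoPLD activity in human plasma with 16:0 LPC as substrate; IC50 determined.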
The nature of series [4]: Protein binding in human plasma measured after 4 hrs by LC-MS/MS analysis. The class given is ADME, cell-free. The settings on record: read-out: PPB (converted).
Series [5] in a line: Protein binding in rat plasma measured after 4 hrs by LC-MS/MS analysis. To be noted: read-out: PPB (converted). The series is classed as ADME, cell-free.
Series [6] is described as follows: Octanol/phosphate buffer partition coefficient, LogD of compound at pH 7.4 mixed for 1 hr using benchtop-rotator followed by further incubation for 1 hr by ESI-LC-MS/MS analysis. The series is classed as physicochemical.
Series [7] is described as follows: Volume of distribution at steady state in Sprague-Dawley rat at 0.3 mg/kg, iv administered as single dose by LC-MS/MS analysis. The class given is ADME, organism-based. To be noted: in vivo, read-out: Vdss.
Series [8] is described as follows: Cmax in SCID mouse at 1 mg/kg, po administered as single dose by LC-MS/MS analysis. The series is classed as ADME, organism-based. Also on record: dose 1 mg/kg, route oral. The settings on record: in vivo.
The nature of series [9]: Volume of distribution at steady state in Beagle dog at 0.3 mg/kg, iv administered as single dose by LC-MS/MS analysis. The series is classed as ADME, organism-based, Canis lupus familiaris. The settings on record: in vivo, read-out: Vdss.
The nature of series [10]: Clearance in Sprague-Dawley rat at 0.3 mg/kg, iv administered as single dose by LC-MS/MS analysis. The settings on record: in vivo. The class given is ADME, organism-based.
Series [11] addresses T1, Autotaxin. Kind of series: In vivo inhibition of lysoPLD activity of ATX in SCID mouse plasma xenografted with human MDA-MB-231 cells at 100 mg/kg, po administered twice daily for 32 days in combination with paclitaxel at 20 mg/kg, ip three times weekly for 5 weeks and measured at 18 hrs post-last dose relative to control. The series is classed as functional, organism-based.

The test system of series [12] is MDA-MB-231. Kind of series: Antitumor activity against human MDA-MB-231 cells xenografted in SCID mouse assessed as tumor growth inhibition at 100 mg/kg, po administered twice daily for 32 days and […] relative to control. The series is classed as functional. To be noted: MDA-MB-231, po, read-out: TGI. Summed up:
(§1)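 MDA-MB-231 human breast tumour-bearing mice dosed orally at 30 or 100 mg/kg twice daily for 32 days. Where combined, paclitaxel was given at 20 mg/kg ip three times weekly for 5 weeks. Tumour volume was followed and reported at day 32. Tumour growth inhibition was taken from median tumour volume versus vehicle. Groups of n = 8–9 were compared by Student t test.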
On the technique in general: In xenograft studies the graft and the host belong to different species.

Series [13] relates to MDA-MB-231. Description: Potentiation of paclitaxel-induced antitumor activity against human MDA-MB-231 cells xenografted in SCID mouse assessed as tumor growth inhibition at 30 mg/kg, po administered twice daily for 32 days in combination with paclitaxel at 20 mg/kg, ip three times weekly for 5 weeks and measured on […] (reference value: 81.5%). The class given is functional. Summed up:
as §1

Series [14] in a line: Oral bioavailability in Beagle dog at 1 mg/kg administered as single dose by LC-MS/MS analysis. The class given is ADME, organism-based, Canis lupus familiaris. To be noted: in vivo.
A short description of series [15]: Clearance in cynomolgus monkey at 0.3 mg/kg, iv administered as single dose by LC-MS/MS analysis. The series is classed as ADME, organism-based, Macaca fascicularis. The settings on record: in vivo.
The nature of series [16]: Cmax in cynomolgus monkey at 1 mg/kg, po administered as single dose by LC-MS/MS analysis. The class given is ADME, organism-based, Macaca fascicularis. Also on record: dose 1 mg/kg, route oral. To be noted: in vivo.
Series [17] is described as follows: Half life in Sprague-Dawley rat at 1 mg/kg, po administered as single dose by LC-MS/MS analysis. To be noted: in vivo. The class given is ADME, organism-based.
The nature of series [18]: Half life in cynomolgus monkey at 0.3 mg/kg, iv administered as single dose by LC-MS/MS analysis. The series is classed as ADME, organism-based, Macaca fascicularis. To be noted: in vivo.
Series [19] can be described thus: Half life in Sprague-Dawley rat at 0.3 mg/kg, iv administered as single dose by LC-MS/MS analysis. The series is classed as ADME, organism-based. To be noted: in vivo.
The nature of series [20]: Clearance in Beagle dog at 0.3 mg/kg, iv administered as single dose by LC-MS/MS analysis. The class given is ADME, organism-based, Canis lupus familiaris. To be noted: in vivo.
Series [21] in a line: Half life in Beagle dog at 0.3 mg/kg, iv administered as single dose by LC-MS/MS analysis. The settings on record: in vivo. The class given is ADME, organism-based, Canis lupus familiaris.
For series [22], the system named is MDA-MB-231. Description: Potentiation of paclitaxel-induced antitumor activity against human MDA-MB-231 cells xenografted in SCID mouse assessed as tumor growth inhibition at 100 mg/kg, po administered twice daily for 32 days in combination with paclitaxel at 20 mg/kg, ip three times weekly for 5 weeks and […] (reference value: 81.5%). The class given is functional. The method, boiled down:
as §1

Series [23] can be described thus: Cmax in Sprague-Dawley rat at 1 mg/kg, po administered as single dose by LC-MS/MS analysis. Also on record: dose 1 mg/kg, route oral. The class given is ADME, organism-based. To be noted: in vivo.
The nature of series [24]: Oral bioavailability in cynomolgus monkey at 1 mg/kg administered as single dose by LC-MS/MS analysis. The series is classed as ADME, organism-based, Macaca fascicularis. To be noted: in vivo.
A short description of series [25]: Half life in Beagle dog at 1 mg/kg, po administered as single dose by LC-MS/MS analysis. The class given is ADME, organism-based, Canis lupus familiaris. To be noted: in vivo.
A short description of series [26]: Volume of distribution at steady state in cynomolgus monkey at 0.3 mg/kg, iv administered as single dose by LC-MS/MS analysis. The class given is ADME, organism-based, Macaca fascicularis. To be noted: in vivo, read-out: Vdss.
Series [27] deals with T1, Autotaxin. Kind of series: In vivo inhibition of lysoPLD activity of ATX in SCID mouse plasma xenografted with human MDA-MB-231 cells at 30 mg/kg, po administered twice daily for 32 days in combination with paclitaxel at 20 mg/kg, ip three times weekly for 5 weeks and measured at 18 hrs post-last dose relative to control. The class given is functional, organism-based.

The nature of series [28]: Oral bioavailability in Sprague-Dawley rat at […] administered as single dose by LC-MS/MS analysis. The class given is ADME, organism-based. The settings on record: in vivo. Summed up:
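Single-dose rat PK, 1 mg/kg iv and 3 mg/kg po, n = 3. Plasma clearance was taken from the iv dose. Bioavailability was calculated from the iv and oral doses.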

Series [29] is described as follows: Cmax in Beagle dog at 1 mg/kg, po administered as single dose by LC-MS/MS analysis. Also on record: dose 1 mg/kg, route oral. The class given is ADME, organism-based, Canis lupus familiaris. To be noted: in vivo.
Series [30] can be described thus: Half life in SCID mouse at 1 mg/kg, po administered as single dose by LC-MS/MS analysis. The settings on record: in vivo. The series is classed as ADME, organism-based.

The compound `O=C(CC12CCC(C(=O)O)(CC1)C2)N1CCc2c(n(Cc3ccc(F)cc3F)c3ncccc23)C1` came in with an AUC in series [1] of 500 ng·h/mL. The IC50 turned out to be 11 nM on Autotaxin [2] and 7.9 nM at Autotaxin [3]. Moreover, the fraction unbound at 4 h in [4] is 0.008; in series [5], 0.061.

Consider `O=C(O)CCCCCC(=O)N1CCc2c(n(Cc3ccccc3)c3ncccc23)C1`, for which the half-inhibitory concentration (IC50) at Autotaxin [2] is 250 nM.

As for `O=C(O)CCC(=O)N1CCc2c(n(Cc3ccccc3)c3ncccc23)C1`, on Autotaxin [2], the IC50 was found to be 5400 nM.

Regarding `O=C(C[C@H]1CC[C@@H](C(=O)O)CC1)N1CCc2c(n(Cc3ccc(F)cc3F)c3ncccc23)C1`, the IC50 on Autotaxin [2] worked out at 19 nM; on Autotaxin [3], 16 nM. In [6], this compound gave a pH-dependent lipophilicity (logD) at 1 h of 1.36. Also, in [4], the fraction unbound at 4 h is 0.006.

Take `O=C(C[C@H]1CC[C@@H](C(=O)O)CC1)N1CCc2c(n(Cc3cccc(F)c3)c3ncccc23)C1`: the IC50 at Autotaxin [2] is 29 nM. In series [6], this compound showed a logD at 1 h of 1.45. Besides, the fraction unbound at 4 h in series [4] was 0.004.

For the compound `O=C(O)c1ccc(CC(=O)N2CCc3c(n(Cc4cccc(F)c4)c4ncccc34)C2)cc1`, the IC50 on Autotaxin [2] turned out to be 28 nM. This compound returned a logD at 1 h in series [6] of 0.67. Besides, the fraction unbound at 4 h in series [4] was 0.01.

On to `O=C(CC12CCC(C(=O)O)(CC1)CC2)N1CCc2c(n(Cc3ccc(F)cc3)c3ncccc23)C1`, for which, in series [1], the AUC came to 420 ng·h/mL. Also, the IC50 at Autotaxin [2] amounted to 12 nM; at Autotaxin [3], 6.1 nM. The fraction unbound at 4 h in series [4] is 0.014; in [5], 0.054.

Take `O=C(O)CCCC(=O)N1CCc2c(n(Cc3ccccc3)c3ncccc23)C1`: the 50% inhibitory concentration (IC50) at Autotaxin [2] was found to be 830 nM.

Regarding `O=C(O)CCCCC(=O)N1CCc2c(n(Cc3ccccc3)c3ncccc23)C1`, the IC50 on Autotaxin [2] was determined as 240 nM.

Take `O=C(CC12CCC(C(=O)O)(CC1)C2)N1CCc2c(n(Cc3ccc(F)cc3)c3ncccc23)C1`: the figures for the Vd in [7], in [9] and in [26] were 1.47 L/kg, 1.86 L/kg and 2.27 L/kg, respectively. Further, the Cmax turned out to be 124 ng/mL in series [8], 63 ng/mL in series [16], 261 ng/mL in series [23] and 1670 ng/mL in series [29]. Moreover, the clearance in series [10] was determined as 8.2 mL/min/kg; in series [15], 5.8 mL/min/kg; in [20] it was 4.7 mL/min/kg. In addition, the inhibition was 99.3% on Autotaxin [11] and 97.1% on Autotaxin [27]. In addition, the inhibition in vivo at 100 mg/kg in the series on MDA-MB-231 [12] was 14.7%. The inhibition of tumour growth (TGI) in the series on MDA-MB-231 [13] worked out at 91.2%; with MDA-MB-231 [22] it was 95.5%. Also, the bioavailability in series [14] was 71.1%; in series [24], 30.8%; in [28], 51.6%. In series [1], this compound returned an AUC of 842 ng·h/mL. Moreover, the half-life in series [17] is 2.5 h; in series [18], 7.9 h; in [19], 3.4 h; in [21] it was 8.9 h; in [25], 5.9 h; in series [30] it was 5.4 h. The concentration for half-maximal inhibition (IC50) at Autotaxin [2] was determined as 10 nM; on Autotaxin [3], 5.5 nM. Moreover, the fraction unbound at 4 h is 0.01 in [4] and 0.049 in series [5].

For orientation: AUC means the area under the concentration-time curve, a measure of exposure. By IC50 is commonly meant the point on the concentration scale where inhibition reaches its midpoint. As usually defined, the logD is lipophilicity at a set pH, counting ionised and neutral species. One may read the Cmax as the maximum level reached in the sampled fluid or tissue. What is called clearance is a measure of how efficiently the substance is removed, as volume per time. What is called inhibition is the percentage by which the read-out fell short of the control. In general, TGI refers to how far tumour growth fell short of that in controls. By bioavailability is commonly meant dose-corrected exposure relative to a reference, in per cent. In general, half-life refers to the time needed for the level to fall by half in the phase considered.
